Assay results taken from ChEMBL document CHEMBL1152518, “1,2,3-Selenadiazole thioacetanilides: synthesis and anti-HIV activity evaluation” (Bioorg Med Chem, 2009).

Columns and labels:
[1] = target: Human immunodeficiency virus type 1 reverse transcriptase (Human immunodeficiency virus 1, UniProt Q72547); experiment: Inhibition of wild type HIV1 reverse transcriptase
[2] = target: Human immunodeficiency virus type 1 reverse transcriptase (Human immunodeficiency virus 1, UniProt Q72547, K103N/Y181C); experiment: Inhibition of HIV1 reverse transcriptase K103N/Y181C mutant
[3] = test system: Human immunodeficiency virus 1; experiment: Antiviral activity against HIV1 3B infected in human MT4 cells assessed as inhibition of virus-induced cytopathic effect after 5 days by MTT assay; format: functional, organism-based; conditions: Human immunodeficiency virus 1, 3B, MT4, 120 h
In short: (§1)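 MT-4 cells, resuspended at 6 × 10⁵ cells/ml, infected with HIV-1 IIIB or HIV-2 ROD at 100–300 CCID₅₀. Test compound stocks were made at 10× final concentration. Read after 5 days as MTT reduction to formazan, absorbance at 540 and 690 nm. Median OD of three wells. EC₅₀ is the concentration giving 50% protection against virus-induced cytopathic effect.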

[4] = test system: Human immunodeficiency virus 2; experiment: Antiviral activity against HIV2 ROD infected in human MT4 cells assessed as inhibition of virus-induced cytopathic effect after 5 days by MTT assay; format: functional, organism-based; conditions: Human immunodeficiency virus 2, ISOLATE ROD, MT4, 120 h; in short: as §1
[5] = Cytotoxicity against mock-infected human MT4 cells after 5 days by MTT assay; format: cell-based
In short: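 Mock-infected MT-4 cells at 6 × 10⁵ cells/ml, with culture medium in place of virus, exposed to compound (stocks at 10× final concentration) for 5 days. Viability read by MTT, absorbance at 540 and 690 nm, median OD of three wells. CC₅₀ is the concentration reducing OD540 of the mock-infected control by 50%.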

[6] = Selectivity index, ratio of CC50 for mock-infected human MT4 cells to EC50 for HIV1 3B infected in human MT4 cells; format: toxicity, cell-based; conditions: mock-infected (CC50) and HIV-1 3B infected (EC50)
In short: (§2)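 Selectivity index is CC₅₀/EC₅₀. Both values come from MTT assays run over 5 days in MT-4 cells, mock-infected or infected with HIV-1 IIIB or HIV-2 ROD at 100–300 CCID₅₀. Median OD of three wells.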

[7] = Selectivity index, ratio of CC50 for mock-infected human MT4 cells to EC50 for HIV2 ROD infected in human MT4 cells; format: toxicity, cell-based; conditions: read-out: Ratio CC50/EC50; in short: as §2

In the case of Cc1ccc(-n2c(C)nnc2SCC(=O)Nc2ccccc2)cc1, the EC50 [1] is reported as 2.05 µM.
In the case of Cc1ccc(NC(=O)CSc2nnc(C)n2-c2ccccc2)c(Br)c1, the EC50 [1] is reported as 0.1 µM and the EC50 [2] is reported as 1.3 µM.
Cc1cc(C)c(-n2nnnc2SCC(=O)Nc2ccccc2Cl)c(C)c1 gave an IC50 [1] of 0.005 µM.
In the case of Cc1cccc(C)c1NC(=O)CSc1[se]nnc1-c1ccc(Cl)c(Cl)c1, the EC50 [3] is reported as over 7 µM, the EC50 [4] is reported as over 7 µM and the CC50 at 120 h [5] is reported as 7 µM. For the same molecule, the selectivity ratio [6] was under 1 and the selectivity ratio [7] was under 1.
In the case of O=C(CSc1[se]nnc1-c1ccc(Cl)c(Cl)c1)Nc1ccccn1, the EC50 [3] is reported as over 31.4 µM, the EC50 [4] is reported as over 31.4 µM and the CC50 at 120 h [5] is reported as 31.4 µM. It also gave a selectivity ratio [6] of under 1 and a selectivity ratio [7] of under 1.
For O=C(CSc1[se]nnc1-c1ccc(Cl)c(Cl)c1)Nc1ccccc1F, the EC50 [3] was over 26.9 µM, the EC50 [4] was over 26.9 µM and the CC50 at 120 h [5] was 26.9 µM. For the same molecule, the selectivity ratio [6] was under 1 and the selectivity ratio [7] was under 1.
In the case of COC(=O)c1ccsc1NC(=O)CSc1[se]nnc1-c1ccc(Cl)c(Cl)c1, the EC50 [3] is reported as over 22 µM, the EC50 [4] is reported as over 22 µM and the CC50 at 120 h [5] is reported as 22 µM. For the same molecule, the selectivity ratio [6] was under 1 and the selectivity ratio [7] was under 1.
Molecule O=C(CSc1[se]nnc1-c1ccc(Cl)c(Cl)c1)Nc1nccs1 has an EC50 [3] of over 8.68 µM, an EC50 [4] of over 8.68 µM and a CC50 at 120 h [5] of 8.68 µM. It also gave a selectivity ratio [6] of under 1 and a selectivity ratio [7] of under 1.
Cc1ccc(NC(=O)CSc2[se]nnc2-c2ccc(Cl)c(Cl)c2)c(Br)c1 showed an EC50 [3] of at least 8.71 µM, an EC50 [4] of over 22.9 µM and a CC50 at 120 h [5] of 22.9 µM. It also gave a selectivity ratio [7] of under 1.
In the case of O=C(CSc1[se]nnc1-c1ccc(Cl)c(Cl)c1)Nc1ccccc1Cl, the EC50 [3] is reported as over 23.4 µM, the EC50 [4] is reported as over 23.4 µM and the CC50 at 120 h [5] is reported as 23.4 µM. It also gave a selectivity ratio [6] of under 1 and a selectivity ratio [7] of under 1.
Cc1ccc(NC(=O)CSc2[se]nnc2-c2ccc(Cl)c(Cl)c2)cc1 showed an EC50 [3] of 6.65 µM, an EC50 [4] of over 13.3 µM and a CC50 at 120 h [5] of 13.3 µM. The selectivity ratio [6] was 2 and the selectivity ratio [7] was under 1.
O=C(CSc1[se]nnc1-c1ccc(Cl)c(Cl)c1)Nc1ccccc1 gave an EC50 [3] of at least 6.07 µM, an EC50 [4] of over 19 µM and a CC50 at 120 h [5] of 19 µM. For the same molecule, the selectivity ratio [6] was 63 and the selectivity ratio [7] was under 1.
Molecule Cc1cccc(NC(=O)CSc2[se]nnc2-c2ccc(Cl)c(Cl)c2)c1C has an EC50 [3] of over 12.8 µM, an EC50 [4] of over 12.8 µM and a CC50 at 120 h [5] of 12.8 µM. For the same molecule, the selectivity ratio [6] was under 1 and the selectivity ratio [7] was under 1.
For O=C(CSc1[se]nnc1-c1ccc(Cl)c(Cl)c1)Nc1cccnc1Cl, the EC50 [3] was over 24.8 µM, the EC50 [4] was over 24.8 µM and the CC50 at 120 h [5] was 24.8 µM. For the same molecule, the selectivity ratio [6] was under 1 and the selectivity ratio [7] was under 1.
O=C(CSc1[se]nnc1-c1ccc(Cl)c(Cl)c1)Nc1ccc(Cl)cc1 gave an EC50 [3] of 5.59 µM, an EC50 [4] of over 16.8 µM and a CC50 at 120 h [5] of 16.8 µM. The selectivity ratio [6] was 3 and the selectivity ratio [7] was under 1.
Work on Cc1ccccc1NC(=O)CSc1[se]nnc1-c1ccc(Cl)c(Cl)c1 yielded an EC50 [3] of 5.56 µM, an EC50 [4] of over 22.3 µM and a CC50 at 120 h [5] of 22.3 µM. For the same molecule, the selectivity ratio [6] was 4 and the selectivity ratio [7] was under 1.
Cc1ccc2sc(NC(=O)CSc3[se]nnc3-c3ccc(Cl)c(Cl)c3)nc2c1 gave an EC50 [3] of over 10.2 µM, an EC50 [4] of over 10.2 µM and a CC50 at 120 h [5] of 10.2 µM. The selectivity ratio [6] was under 1 and the selectivity ratio [7] was under 1.
Molecule Cc1ccc(NC(=O)CSc2[se]nnc2-c2ccc(Cl)c(Cl)c2)c([N+](=O)[O-])c1 has an EC50 [3] of 5.42 µM, an EC50 [4] of over 26.3 µM and a CC50 at 120 h [5] of 26.3 µM. The selectivity ratio [6] was 5 and the selectivity ratio [7] was under 1.
Molecule O=C(CSc1[se]nnc1-c1ccc(Cl)c(Cl)c1)Nc1ccccc1Br has an EC50 [3] of over 23.6 µM, an EC50 [4] of over 23.6 µM and a CC50 at 120 h [5] of 23.6 µM. It also gave a selectivity ratio [6] of under 1 and a selectivity ratio [7] of under 1.
CC(=O)c1ccc(NC(=O)CSc2[se]nnc2-c2ccc(Cl)c(Cl)c2)c(Br)c1 gave an EC50 [3] of 2.45 µM, an EC50 [4] of over 18.9 µM and a CC50 at 120 h [5] of 18.9 µM. The selectivity ratio [6] was 8 and the selectivity ratio [7] was under 1.
Molecule O=C(CSc1[se]nnc1-c1ccc(Cl)c(Cl)c1)Nc1ccccc1[N+](=O)[O-] has an EC50 [3] of at least 6.84 µM, an EC50 [4] of over 26.6 µM and a CC50 at 120 h [5] of 26.6 µM. The selectivity ratio [7] was under 1.
